M1 antag – antagonists of rat M1 muscarinic receptor; CHO-M1 cells, Fluo-4 calcium, ACh EC80 antagonist mode; stronger effect = lower value; B-score at 10 µM; 64,000 compounds, 3.4% hits;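 active means calcium fluorescence response, raw or row-and-column corrected B-score, differing from the plate sample mean either way at a set confidence level, mostly lower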
S1P1 ag-PAM – S1P1 agonists and agonism potentiators, primary screen, cell-based, primary and confirmation screens, CRE-bla reporter; Sphingosine 1-phosphate receptor 1 (Homo sapiens), P21453; S1P1 CRE-bla cells, forskolin, beta-lactamase FRET, potentiator mode; S1P1 agonist co-added at EC20, 2 nM; 100% = saturating reference agonist, 0% = basal; activation, % at 9.5 µM; 56,000 compounds, 0.57% hits; AID 449, 2006;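 active means activation above a cutoff set at the mean activation of all tested compounds plus 3 SD, cut at about 54% in these data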;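 further: forskolin at 4 µM as EC80 and the EC20 agonist is SEW2871; 100% = SEW2871 at its EC100 plus forskolin at EC80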
M1 ag – M1 muscarinic receptor agonists, primary screen, CHO-M1 cells, Fluo-4 calcium, agonist mode; B-score at 10 µM; 64,000 compounds, 3% hits; Fluo-4 calcium fluorescence; stronger effect = higher value; Muscarinic acetylcholine receptor M1; AID 626, 2007;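 active means fluorescence rise, raw or as B-score row- and column-corrected plate score, outside the 99.7% band of its plate's samples, either direction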
D1 allo mod – D1 CRE-luciferase signal change, two-sided – cell-based, HEK293 D1, dopamine EC30, D1 allosteric modulator project, primary screen; D(1A) dopamine receptor (Homo sapiens), P21728; dopamine EC30 potentiation; actives deviate in either direction; B-score at 10 µM; 58,000 compounds, 5.9% hits;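 active means luminescence count or its row- and column-corrected plate score outside the 99.7% band of the plate's sample wells, on either side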
S1P3 ag – human S1P3 receptor agonists, primary screen, cell-based, primary and confirmation, NFAT-BLA reporter; AID 373, 2006; 60,000 compounds, 0.1% hits; S1P3 NFAT-BLA reporter cells, agonism, FRET ratio; relative to 1 µM S1P, basal subtracted; activation, % at 4.5 µM;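 active means activation above the screen-wide mean plus 3 SD, cut at about 4.5% in these data, passing the limit was not always enough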
Target sequence (Q99500 whole entry, looked up): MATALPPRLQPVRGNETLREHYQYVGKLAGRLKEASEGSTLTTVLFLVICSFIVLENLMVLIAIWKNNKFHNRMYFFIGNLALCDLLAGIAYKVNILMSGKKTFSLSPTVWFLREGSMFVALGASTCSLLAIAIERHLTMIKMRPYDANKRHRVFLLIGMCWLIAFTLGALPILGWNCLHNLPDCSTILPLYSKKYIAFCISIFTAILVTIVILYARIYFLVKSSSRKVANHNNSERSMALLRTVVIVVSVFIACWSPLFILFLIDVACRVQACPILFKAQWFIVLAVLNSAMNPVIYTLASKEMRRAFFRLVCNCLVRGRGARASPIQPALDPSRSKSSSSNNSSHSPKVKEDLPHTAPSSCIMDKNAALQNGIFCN
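material = human S1P3 NFAT-BLA reporter CHO cells | schedule = 4 h compound at 37 °C, 2 h substrate at RT | measured by = fluorescent BLA substrate, ex 405 nm, em 460/535 nm ratio | controls = 1 µM S1P reference | replication = primary once, confirmation triplicate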
M1 agonist conf – rat M1 muscarinic receptor agonists, confirmation, CHO-M1 cells, Fluo-4 calcium, duplicate retest. shares compounds with M1 ag. Fluo-4 calcium fluorescence, agonist mode; actives lie on both sides. fluorescence change (max-min) at 10 µM. 1,700 compounds, 19% hits. AID 1488, 2009;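 active means fluorescence change differs from the solvent-only DMSO control mean at a set confidence level in both duplicate runs; inconclusive means differs from solvent-only control mean in just one of two runs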;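 further: an EC20 dose of acetylcholine follows compound addition during the same imaging run; raw fluorescence intensity difference in instrument units with no normalization to controls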
M4 ag counter – agonist activity at rat M4 receptor, confirmation, counter-screen for M1 allosteric modulator project, cell-based, agonist mode; AID 1741, 2009; shares compounds with M1 ag; 1,700 compounds, 9% hits; fluorescence change (max-min) at 10 µM; CHO M4/Gqi5 cells, Fluo-4 calcium fluorescence; actives lie on both sides;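 active means fluorescence change differing from the plate's solvent-only control wells at 99.7% confidence in both duplicates, whether higher or lower; inconclusive means differs from solvent controls in only one of two duplicates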
An asterisk follows results filed as active; ? = inconclusive; · = no result given. Only some compounds are listed: those with a hit (about 11% of all), similar ones and a draw of the others.

SMILES | M1 antag | S1P1 ag-PAM | M1 ag | D1 allo mod | S1P3 ag | others
N=Cc1c(O)n(-c2cccc(Cl)c2)c(=O)[nH]c1=O | -0.74 | -16 | 2.5* | 0.75 | -1
Cc1cc(OCC(=O)OC(C)(C)C)c2c3c(c(=O)oc2c1)CCC3 | -0.13 | -4 | -0.23 | 0.077 | 0
CCCCn1c(N)c(C(=O)NCCN2CCOCC2)c2nc3ccccc3nc21 | -0.67 | -19 | 0.43 | · | 1
Cn1ncnc2c(=O)n(C)c(=O)nc1-2 | -0.042 | 130* | -0.28 | -6.5* | -2
Cc1cccc(-n2c(O)c(C=NCc3cccnc3)c(=O)[nH]c2=O)c1C | 0.06 | -12 | 0.018 | -0.73 | 1
CCOCC(=O)NC1CCSC1=O (stereo not drawn) | 0.13 | 10 | 0.016 | -0.35 | 0
c1ccc2c(c1)[nH]c1cnccc12 | -0.01 | -7 | -0.13 | 0.098 | 0
C[n+]1ccc(-c2ccncc2)cc1 | 1.5 | -4 | -0.0059 | 0.088 | 0
N=c1n(CCO)c2ccccc2n1Cc1ccccc1 | -0.092 | -20 | 0.099 | -0.96 | 0
O=c1[nH]c(=O)n(CCC2=CCCCC2)c(O)c1C=NC1CCN(Cc2ccccc2)CC1 | -0.076 | -31 | -1.1 | -0.96 | -1
Cn1c(O)c(C=NCCN2CCN(C(=O)c3ccccc3)CC2)c(=O)n(C)c1=O | -0.14 | -2 | 0.38 | -7.4* | -1
CCC(C)NC(=O)c1c(N)n(Cc2ccc3c(c2)OCO3)c2nc3ccccc3nc12 (stereo not drawn) | 1.2 | -460 | -0.39 | 1.2 | 31*
CCCS(=O)(=O)N1CCC(C(=O)N2CCC3(CC2)OCCO3)CC1 | -0.32 | -27 | -0.42 | 1.2 | 0
CCN(CC)c1ccc(N=Cc2c(O)n(CCC3=CCCCC3)c(=O)[nH]c2=O)cc1 | -0.65 | 3 | 109* | 0.32 | -1 | M1 agonist conf=578*;M4 ag counter=627*
Nc1ccccc1C(=O)OCCOc1ccccc1 | 0.31 | 33 | 0.76 | -4.4* | -1
O=C(c1cc(-c2ccccc2)nc2ccccc12)N1CCC2(CC1)OCCO2 | -0.033 | · | 4.3* | 1.1 | · | M1 agonist conf=-17;M4 ag counter=-42
Cn1nc(-c2ccc(OCC(=O)N3CCN(Cc4ccccc4)CC3)cc2)c2ccccc2c1=O | -2* | 32 | 5.4* | 0.75 | -1 | M1 agonist conf=?;M4 ag counter=-72
CCOc1ccc2[nH]c(=O)c(CN(CCO)C3(c4nnnn4C4CCCCC4)CCCCC3)cc2c1 | 0.3 | -4 | -0.63 | -0.052 | 0
Nc1c(C(=O)NCCN2CCOCC2)c2nc3ccccc3nc2n1Cc1ccco1 | -0.0024 | -22 | 6.7* | -0.37 | 2
COC(=O)C1C2c3ccccc3OC1(C)N=c1s/c(=C/c3cn(C)nc3C)c(=O)n12 (stereo not drawn) | 0.85 | -36 | -1 | -4.2* | -1
Cc1cc2c(C(F)(F)F)cc(=O)oc2c2c1NCCC2 | -0.52 | 22 | 205* | 1.9 | -1 | M1 agonist conf=1315*;M4 ag counter=1119*
CN1CCN(C(=O)COc2ccc(-c3nc4ccccc4s3)cc2)CC1 | -0.18 | · | -0.21 | -4.4* | ·
CN(C)c1ccc(N=Cc2c(O)n(CCC3=CCCCC3)c(=O)[nH]c2=O)cc1 | -1 | -9 | 7.9* | -0.48 | -1 | M1 agonist conf=?;M4 ag counter=13
CCNCC1(c2ccc(OC)c(OC)c2)CCCC1 | -15* | -1 | 47* | 0.55 | -1 | M1 agonist conf=-7.7;M4 ag counter=-27
CCOP(=S)(OCC)c1ccc(N(C)C)cc1 | -0.38 | · | 3* | -0.5 | ·
SMILES | M1 antag | S1P1 ag-PAM | M1 ag | D1 allo mod | S1P3 ag | others
CC(=NCCCN1CCOCC1)c1c(O)[nH]c(=O)[nH]c1=O | 0.41 | 13 | 1.5* | -0.47 | -1 | M1 agonist conf=?;M4 ag counter=-73
O=c1[nH]c(=O)n(CCC2=CCCCC2)c(O)c1C=NCCN1CCNCC1 | 0.2 | -12 | 0.54 | -0.73 | -1
CC(C)(C)P(=O)(c1ccncc1)N1CCCC1 (stereo not drawn) | 0.89 | -3 | -0.93 | -0.16 | 0
CC(=NCCN1CCOCC1)c1c(O)n(C2CCCCC2)c(=O)[nH]c1=O | -0.052 | 5 | 0.43 | 1.4 | -1
CCCCCCn1c(O)c(C=NC2CCN(Cc3ccccc3)CC2)c(=O)[nH]c1=O | -1.3 | -6 | -0.62 | -3* | -3
O=P(C(c1ccc2c(c1)OCO2)N1CCOCC1)(N1CCOCC1)N1CCOCC1 (stereo not drawn) | 0.19 | 0 | -0.14 | -1.2 | -1
Cn1c2ccccc2c2c(C(=O)N3CCC4(CC3)OCCO4)cn(C3CCCC3)c(=O)c21 | -0.73 | · | 14* | -0.013 | · | M1 agonist conf=-4;M4 ag counter=-26
CCn1c(=O)n(CC(=O)N2CCC3(CC2)OCCO3)c(=O)c2ccccc21 | 0.3 | -30 | -0.34 | -0.0012 | 1
CN(C)c1ccc(P(=S)(N(C)C)N(C)C)cc1 | 0.71 | · | -0.56 | 0.56 | ·
Cc1cc(OC(=O)CCNC(=O)OC(C)(C)C)c2c3c(c(=O)oc2c1)CCC3 | -1.3 | 9 | 7.1* | -0.64 | -1
CCCC(=O)c1c(O)[nH]c(=O)[nH]c1=O | 0.027 | -18 | 0.0063 | -1.2 | 0
O=S(=O)(c1ccccc1)N1CN2CCN(C2)C1 | 0.37 | 4 | -0.49 | 1.2 | 0
CC1(C)C2CC=C(CN3CCOCC3)C1C2 (stereo not drawn) | -1.3 | · | 0.04 | -1.5 | 0
COCCn1cc(C(=O)N2CCC3(CC2)OCCO3)c2c3ccccc3n(C)c2c1=O | -0.23 | -4 | -1 | 0.015 | 0
CCCS(=O)(=O)N1CCCC(C(=O)N2CCC3(CC2)OCCO3)C1 (stereo not drawn) | 0.88 | -8 | 2* | 0.22 | -1 | M1 agonist conf=-6.6;M4 ag counter=-10
CC(=NCCCN1CCOCC1)c1c(O)n(Cc2ccccc2)c(=O)[nH]c1=O | -0.45 | -3 | 0.25 | 0.093 | -1
Nc1c(C(=O)NCCc2ccccc2)c2nc3ccccc3nc2n1CCN1CCOCC1 | 0.043 | -116 | -0.43 | 0.38 | 7.7*
Cc1c2ccncc2c(C)c2c1[nH]c1ccccc12 | -0.42 | -34 | 35* | -0.18 | 4
COc1ccc(CCNC(=O)c2c(N)n(CCN3CCOCC3)c3nc4ccccc4nc23)cc1 | -0.52 | -40 | 0.17 | 0.98 | 2
O=C(c1cc(Br)ccc1Cl)N1CCC2(CC1)OCCO2 | -0.32 | -11 | 0.81 | -0.61 | -1
CC1=CC(C)C(COC(N)=O)(COC(N)=O)C(C)C1 (stereo not drawn) | 0.33 | -11 | -0.74 | -1.4* | -2
